Screens deposited in PubChem BioAssay by several laboratories.
Hits are enriched below; roughly 1.5% of the tested compounds scored in any of these assays.
PKD1 kinase inh: blocks activity of human protein kinase D1 | inhibition, % (test concentration not listed) | actives 0.056% (n = 200,000) | PKD1 kinase fluorescence polarization assay | Q15139 | AID 797; in the data active means inhibition above about 50%
p97 inhibitor: blocks human p97 ATPase activity; inhibition, % at 8 µM; recombinant p97 ATPase, Kinase-Glo ATP luminescence, 3 h; actives 0.42% (n = 220,000); in the data active means inhibition above about 15%
Target sequence (P55072 whole entry, looked up): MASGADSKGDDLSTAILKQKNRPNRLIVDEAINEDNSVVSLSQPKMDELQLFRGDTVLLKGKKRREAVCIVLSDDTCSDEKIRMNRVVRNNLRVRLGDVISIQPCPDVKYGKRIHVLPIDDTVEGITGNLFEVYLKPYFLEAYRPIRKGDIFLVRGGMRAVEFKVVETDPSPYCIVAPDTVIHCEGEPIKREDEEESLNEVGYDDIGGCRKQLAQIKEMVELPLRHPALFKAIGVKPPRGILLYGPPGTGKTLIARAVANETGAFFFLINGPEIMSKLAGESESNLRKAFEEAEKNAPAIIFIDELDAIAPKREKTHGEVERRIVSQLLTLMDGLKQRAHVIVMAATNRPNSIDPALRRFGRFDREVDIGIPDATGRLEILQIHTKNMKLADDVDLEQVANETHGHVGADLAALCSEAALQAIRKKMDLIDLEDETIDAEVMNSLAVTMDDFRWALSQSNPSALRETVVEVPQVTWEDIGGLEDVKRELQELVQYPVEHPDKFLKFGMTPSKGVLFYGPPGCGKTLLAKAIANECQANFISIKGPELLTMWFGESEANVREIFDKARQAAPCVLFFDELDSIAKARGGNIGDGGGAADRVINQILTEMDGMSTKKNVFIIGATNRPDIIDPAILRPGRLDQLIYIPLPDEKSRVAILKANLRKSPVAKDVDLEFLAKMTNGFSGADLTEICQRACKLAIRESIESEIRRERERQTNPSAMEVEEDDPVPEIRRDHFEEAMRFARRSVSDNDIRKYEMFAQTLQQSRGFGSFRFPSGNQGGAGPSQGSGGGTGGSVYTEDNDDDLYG
RBBP9 inh: blocks human serine hydrolase RBBP9; AID 1515; actives 0.2% (n = 220,000); O75884; recombinant RBBP9, FP-Rh probe fluorescence polarization; inhibition, % at 7.94 µM;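 active means inhibition above the campaign mean of all tested compounds plus 3 SD, cut at about 14% in these data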
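System: RBBP9 protein | Quantity: 2.5 µM RBBP9 dispensing solution, before mixing | Reagent: FP-Rh probe, 375 nM dispensing solution | Timing: Enzyme-compound preincubation 30 min, then probe labeling 45 min, 25 °C | Measured by: Fluorescence polarization | Read-out: % inhibition | Replication: One well per compound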
PP1 inh: blocks human PP1-alpha phosphatase, a PP5 counter-screen | AID 2235 | inhibition, % at 6.7 µM | purified PP1alpha, OMFP fluorescence | actives 0.9% (n = 320,000);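 active means inhibition above the mean inhibition of all tested compounds plus 3 SD, computed separately for each screening campaign, cut at about 15% in these data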
PP5 inh: blocks human protein phosphatase 5 activity; P53041; purified PP5c, OMFP substrate fluorescence; inhibition, % at 6.7 µM; actives 0.18% (n = 320,000);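 active means inhibition above the campaign's mean inhibition across all tested compounds plus 3 SD, cut at about 9.5% in these data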
Hsp70 activator: switches on Hsp70 transcription | actives 0.04% (n = 200,000) | HeLa Hsp70 promoter luciferase reporter, luminescence; scaled: vehicle 0, proteasome-inhibitor control 100% | activation, % at 10 µM;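 active means activation above the mean across all tested compounds plus 3 SD, cutoff set per campaign, cut at about 5.5% in these data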
p97 confirm: confirmation of human p97 ATPase inhibitors; inhibition, % at 8 µM; shares compounds with p97 inhibitor; actives 44% (n = 760); recombinant p97 ATPase, Kinase-Glo ATP luminescence;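 active means percent inhibition of p97 ATPase above a set limit, the primary screen's mean plus 3 SD, cut at about 15% in these data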
A number is an active result; - = inactive; . = no result shown.

SMILES	PKD1 kinase inh	p97 inhibitor	RBBP9 inh	PP1 inh	PP5 inh	Hsp70 activator	p97 confirm
CC(C)c1nc2sc3c(=S)nc[nH]c3c2c2c1CCC2	.	42	-	-	-	.	41
O=C(O)c1cccc(NN=C2c3ccccc3-c3ccccc32)c1	-	38	-	.	.	-	45
CCCCOCCCNS(=O)(=O)c1ccccc1	-	-	-	-	-	-	.
CN(Cc1nc2ccccc2c(=O)[nH]1)C(=O)COc1ccccc1Cc1ccccc1	.	.	.	-	-	.	.
O=C(O)c1cccc(-n2sc3ccccc3c2=O)c1	.	.	.	-	-	.	.
Cc1ccc(C)c(NC(=O)CCN2CCN(CCO)CC2)c1	.	.	.	-	-	.	.
O=C(CCc1ccccc1)NC(c1cccs1)c1cc(Cl)c2cccnc2c1O (stereo unspecified)	-	19	-	.	.	-	-
NC(=O)C(=CNc1nc(-c2ccc(Cl)c(Cl)c2)cs1)C(N)=O	.	26	-	.	.	.	19
CC(C)[C@H](NC(=O)Nc1ccccc1F)C(=O)O	-	15	-	-	-	-	-
O=C(c1ccccc1NS(=O)(=O)c1cccc(C(F)(F)F)c1)N1CCc2ccccc21	-	-	-	-	-	-	.
COc1ccc(-n2c(NC(=O)c3ccco3)c(C#N)c3nc4ccccc4nc32)cc1	-	32	-	-	-	-	29
COc1ccc(S(=O)(=O)Nc2nccs2)cc1OC	-	17	-	-	-	-	-
CC(C)c1nc2sc3c(=O)[nH]cnc3c2c2c1CCCC2	.	16	-	-	-	.	20
S=c1[nH]nc(C2CC2)n1Cc1ccccc1	-	50	-	-	-	-	-
O=[N+]([O-])c1c(-c2cn[nH]c2)n[nH]c1-c1cn[nH]c1	.	25	-	-	-	.	36
O=C(Nc1nnc(-c2ccc(Cl)cc2)o1)Nc1ccccc1Cl	-	-	-	-	-	-	.
COc1cc2[nH]c(=O)n(Cc3ccc(C(=O)NC4CCCC4)cc3)c(=O)c2cc1OC	-	-	-	-	-	-	.
O=C(O)CSc1cc(NS(=O)(=O)c2cccc([N+](=O)[O-])c2)c2ccccc2c1O	.	27	-	.	.	.	40
CC(=O)C1=C(c2cccc([N+](=O)[O-])c2)N(C(C)=O)n2c(C)nnc2S1	-	-	-	-	-	-	.
N=c1oc2cc(O)ccc2cc1C(=O)Nc1ccc(Cl)cc1	.	.	.	-	-	.	.
COc1ccc(C(N)=O)c(OCC(=O)Nc2cc(C)on2)c1	.	.	.	-	-	.	.
CCOC(=O)C1(Cc2ccccc2)CCN(Cc2cccc3nccnc23)CC1	-	-	-	-	-	-	.
Cc1cc([N+](=O)[O-])c2c(c1C)C1C=CCC1C(c1ccccn1)N2 (stereo unspecified)	-	-	-	-	-	-	.
COc1cc(/C=N/N(C)S(=O)(=O)c2ccc(C)cc2)cc([N+](=O)[O-])c1O	.	-	-	-	-	.	.
O=C(Nc1ccccc1)c1cc2ccccc2o1	-	-	-	-	-	-	.
SMILES	PKD1 kinase inh	p97 inhibitor	RBBP9 inh	PP1 inh	PP5 inh	Hsp70 activator	p97 confirm
CC(C)(C)CC(=O)O/N=C(\N)c1ccccn1	-	-	-	-	-	-	.
COc1ccccc1/C=C(/CC(=O)NCc1ccccc1)c1nc2ccccc2s1	-	-	-	-	-	-	.
COc1cc2cc(Oc3ccc4ccc(=O)oc4c3)c(=O)oc2cc1OC(=O)C=C(C)C	.	.	.	-	-	.	.
CCN(CC)C(=O)c1ccc(COc2ccccc2Cl)cc1	-	15	-	-	-	-	-
CN(C)CCCn1c(N)c(C#N)c2nc3ccccc3nc21	.	32	-	-	-	.	-
OC(CNCCC1C=Nc2ccccc21)Cn1c2ccc(Cl)cc2c2cc(Cl)ccc21 (stereo unspecified)	-	26	-	17	-	-	26
NC(=O)CC(NC(=O)c1ccccc1)c1ccc(N2CCN(c3ccccc3)CC2)c([N+](=O)[O-])c1 (stereo unspecified)	.	.	.	-	-	.	.
CCCCn1c(NS(=O)(=O)c2ccc(C)cc2)c(S(=O)(=O)c2ccccc2)c2nc3ccccc3nc21	-	24	-	-	-	-	39
CCN(CC1COc2ccccc2O1)C(=S)Nc1ccc(F)cc1 (stereo unspecified)	-	-	-	-	-	-	.
C/C(=N\NC(=O)c1cccc(F)c1)c1ccc(Br)s1	-	19	-	-	-	-	-
